For four compounds, fold change (FC) and Activity results are on record in ChEMBL document CHEMBL3421613, “Inubosins A, B, and C are acridine alkaloids isolated from a culture of Streptomyces sp. IFM 11440 with Ngn2 promoter activity” (J Nat Prod, 2015).

The structures appear in SMILES notation. Activity calls are given as the source filed them. The calls are words filed in the database; no cut-off is given here.

In assay [1] the test system is C3H 10T1/2. The assay is described as follows: Activation of 1650 bp mouse Ngn2 promoter activity expressed in mouse C3H10T1/2 cells at 100 uM incubated for 24 hrs by luciferase reporter gene assay relative to untreated control. Format: cell-based. The essentials: (§1)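 C3H10T1/2 mesenchymal progenitor cells stably transfected with a luciferase reporter carrying the mouse Ngn2 promoter region (1650 bp). Cells were exposed for 24 h in 0.1% DMSO, with DMSO as negative control and baicalin (100 μM) as positive control. Luciferase output was read, n = 3, SD. Cytotoxicity to the same cells was measured in parallel by fluorimetric microculture assay (esterase hydrolysis of fluorescein diacetate).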

For assay [2], the species on record is Mus musculus. In words: Induction of Ngn2 mRNA expression in mouse C17.2 cells at 20 uM incubated for 4 days by real-time RT-PCR method. Format: functional, cell-based. The essentials:
(§2)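 Mouse C17.2 neural stem cells were treated at 20 μM for 4 days, with baicalin (20 μM) as positive control. Total RNA was isolated and Ngn2, Ngn1, NeuroD2 and NT3 transcripts were quantified by real-time RT-PCR. mRNA levels were normalized to GAPDH; SD shown.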

The test system of assay [3] is C3H 10T1/2. The assay is described as follows: Activation of 1650 bp mouse Ngn2 promoter activity expressed in mouse C3H10T1/2 cells at 2.5 to 20 uM incubated for 24 hrs by luciferase reporter gene assay. It counts as cell-based. The method, boiled down:
as §1
Background: Reporter assays use an easily measured gene product as a stand-in for the process of interest.

Assay [4] is filed under the species Mus musculus. The assay is described as follows: Induction of cell differentiation of mouse C17.2 cells assessed as appearance of differentiated cell bodies. Format: functional.
Assay [5] is filed under the species Mus musculus. In words: Induction of NeuroD2 mRNA expression in mouse C17.2 cells at 20 uM incubated for 4 days by real-time RT-PCR method. It counts as functional, cell-based. The method, boiled down: as §2
(In qPCR the cycle at which signal appears reflects the starting amount.)

Assay [6] is filed under the species Mus musculus. In words: Induction of Ngn1 mRNA expression in mouse C17.2 cells at 20 uM incubated for 4 days by real-time RT-PCR method. Format: functional, cell-based. The method, boiled down:
as §2

Assay [7] is filed under the species Mus musculus. The assay is described as follows: Induction of NT3 mRNA expression in mouse C17.2 cells at 20 uM incubated for 4 days by real-time RT-PCR method. Format: functional, cell-based. The essentials:
as §2

Assay [8] concerns C3H 10T1/2. In words: Activation of 1650 bp mouse Ngn2 promoter activity expressed in mouse C3H10T1/2 cells at 20 uM incubated for 24 hrs by luciferase reporter gene assay relative to untreated control. Format: cell-based. The essentials: as §1
Assay [9] relates to C3H 10T1/2. In words: Activation of 1650 bp mouse Ngn2 promoter activity expressed in mouse C3H10T1/2 cells at 20 uM incubated for 24 hrs by luciferase reporter gene assay relative to baicalin. Format: cell-based. The essentials: as §1

`O=C(O)[C@H]1O[C@@H](Oc2cc3oc(-c4ccccc4)cc(=O)c3c(O)c2O)[C@H](O)[C@@H](O)[C@@H]1O` registered a fold change (FC) in assay [1] of 1.5.

As to `OCc1ccc2nc3c(O)cccc3cc2c1`, the outcome in assay [2], in assay [4], in [5], in [6] and in assay [7] was Active. Also, the outcome in assay [3] was inactive.

Regarding `OCc1cc(O)c2nc3c(O)cccc3cc2c1`, the outcome in assay [3] was inactive.

`OCc1cc(O)c2nc3ccccc3cc2c1`: the outcome in [2], in assay [4], in assay [5], in assay [6] and in [7] was Active. For the same compound, in [3], the Activity entry was “Dose-dependent effect”. Besides, the fold change (FC) is 2.8 in assay [8] and 1.9 in [9].
